Results pooled from the literature.
Lines come from different studies, so protocols differ.
Target: Mitogen-activated protein kinase kinase kinase kinase 5 (MAP4K5, Homo sapiens, UniProt Q9Y4K4)

`c1cnn2ncc(-c3ccnc(N4CCC45COC5)n3)c2c1` gave a remaining binding of 94% (binding; 1 µM).
The remaining binding of `O=C(c1ccc(Nc2ncc(Cl)c(-c3ccc(Cl)s3)n2)cc1)N1CCC(N2CCCC2)CC1` is reported as 45% (binding; competition with immobilised ligand; 1 µM).
`CN(c1nccc(-c2cnn3ncccc23)n1)C1CC1` has a remaining binding of 3.2% (binding; 1 µM).
With `COc1cnc(Nc2cccc(S(N)(=O)=O)c2)nc1N1CCN(c2ccccc2)C(=O)C1` the remaining binding was 100% (binding; competition with immobilised ligand; 1 µM).
For `Cc1c(NC(=O)c2cc(C(N)=O)nc3cc(F)ccc23)c(C(F)(F)F)nn1Cc1ccc(C#N)cc1`, the remaining binding was 74% (cell-free assay; competition with immobilised ligand; 1 µM).
`CNC(=O)[C@@H]1CC[C@@H](n2c(-c3ccc4cnccc4c3)nc3ccc(C(=O)NCc4cccc(C(N)=O)c4)cc32)C1` gave a remaining binding of 100% (binding; competition with immobilised ligand; 1 µM).
The remaining binding of `CC(=O)Nc1c(C(C)=O)c(=O)n(C)c2nc(-c3ccc(Cl)cc3Cl)c(-c3ccc(Cl)cc3)cc12` is reported as 100% (cell-free assay; competition with immobilised ligand; 1 µM).
`CN(C)c1ncc(F)c(-c2cnn3ncccc23)n1` gave a remaining binding of 100% (binding; 1 µM).
`O=C(NCC1CCOCC1)c1n[nH]cc1NC(=O)c1c(F)cccc1F` has a remaining binding of 89% (binding; competition with immobilised ligand; 1 µM).
`FC(F)(F)Oc1cccc(-c2cnc3ccc(-c4ccncc4)nn23)c1` gave a remaining binding of 77% (cell-free assay; competition with immobilised ligand; 5 µM).
The remaining binding of `COc1ncc2cc3ccccc3nc2c1C#N` is reported as 95% (cell-free assay; competition with immobilised ligand; 5 µM).
`CCS(=O)(=O)c1cc2cc(C[C@](O)(CC(C)(C)c3ccc(F)cc3C(N)=O)C(F)(F)F)[nH]c2cn1` gave a remaining binding of 100% (cell-free assay; competition with immobilised ligand; 1 µM).
`O=C(c1ccc(Nc2nccc(-c3cc4ccccc4s3)n2)cc1)N1CCC(N2CCCC2)CC1` has a remaining binding of 100% (binding; competition with immobilised ligand; 1 µM).
The remaining binding of `Cc1cnn2ncc(-c3ccnc(N(C)C)n3)c2c1` is reported as 67% (binding; 1 µM).
`O=C(NCc1ncc(C(F)(F)F)cc1Cl)c1ccc2c(c1)C1(CCS(=O)(=O)CC1)[C@@H](C1CC1)N2S(=O)(=O)c1ccc(F)cc1` gave a remaining binding of 100% (cell-free assay; competition with immobilised ligand; 1 µM).
`Cc1cnc(Nc2ccc(C(=O)N3CCC(N4CCCC4)CC3)cc2)nc1-c1cc2ccccc2s1` has a remaining binding of 51% (binding; competition with immobilised ligand; 1 µM).
`CN(c1ccnc(CNc2nc(Nc3ccc4c(c3)CC(=O)N4)ncc2C(F)(F)F)n1)S(C)(=O)=O` has a remaining binding of 72% (cell-free assay; competition with immobilised ligand; 1 µM).
The remaining binding of `N[C@H]1CCN(c2nccc(-c3cnn4ncccc34)n2)C1` is reported as 100% (binding; 1 µM).
`C=CC(=O)N1CCC(C(=O)NCC(=O)N2CCN(c3nc(-c4cnc(N)nc4C(F)F)nc(N4CCOCC4)n3)CC2)CC1` has a remaining binding of 95% (binding; competition with immobilised ligand; 1 µM).
The remaining binding of `CC(=O)c1c(NS(C)(=O)=O)c2cc(-c3ccc(Cl)cc3)c(-c3ccc(Cl)cc3Cl)nc2n(C)c1=O` is reported as 100% (cell-free assay; competition with immobilised ligand; 1 µM).
`C[C@H]1CCN(c2nccc(-c3cnn4ncccc34)n2)C1` gave a remaining binding of 90% (binding; 1 µM).
